Screening data: PubChem BioAssay, Johns Hopkins Ion Channel Center
An excerpt weighted towards active compounds, which were near 3.8% of everything screened.
KCNQ1 act: potentiators or activators of KCNQ1 channel, primary screen, cell-based, thallium flux, high-throughput. Potassium voltage-gated channel subfamily KQT member 1 (Homo sapiens), P51787. CHO-K1 KCNQ1, thallium flux FluxOR fluorescence; stronger effect = higher value. B-score at 10 µM. 310,000 compounds, 0.35% hits;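 active = fluorescence ratio B-score, a plate-corrected score, at least three library SD, with initial intensity B-score within 5 SD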
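Medium – assay buffer, equal DMSO in all wells · Material – CHO-K1 cell line with stable KCNQ1 potassium channel expression · Signal – kinetic FluxOR thallium fluorescence, 10-s 1-Hz baseline, 110-s post-stimulus read · Compound – single concentration per compound, DMSO matched to controls · Schedule – 37 °C overnight plating, 90-min dark dye load, 20-min compound pretreatment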
Kir21 block: inhibitors of mouse Kir2.1 inward-rectifier potassium channel; Inward rectifier potassium channel 2 (Mus musculus), P35561; HEK293-Kir2.1, FluxOR thallium flux fluorescence; stronger effect = lower value; B-score at 10 µM; 310,000 compounds, 0.85% hits;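 active = fluorescence ratio B-score at or below minus 3 SD of library scores, with starting-brightness B-score within 2 SD, cut at about -4.2 in these data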;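 also: channel flux triggered by added potassium and thallium sulfate stimulus; B-score of peak minus minimum fluorescence over baseline after thallium stimulus; more negative B-score means stronger Kir2.1 block with less thallium influx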
Target sequence (P35561 whole entry, looked up): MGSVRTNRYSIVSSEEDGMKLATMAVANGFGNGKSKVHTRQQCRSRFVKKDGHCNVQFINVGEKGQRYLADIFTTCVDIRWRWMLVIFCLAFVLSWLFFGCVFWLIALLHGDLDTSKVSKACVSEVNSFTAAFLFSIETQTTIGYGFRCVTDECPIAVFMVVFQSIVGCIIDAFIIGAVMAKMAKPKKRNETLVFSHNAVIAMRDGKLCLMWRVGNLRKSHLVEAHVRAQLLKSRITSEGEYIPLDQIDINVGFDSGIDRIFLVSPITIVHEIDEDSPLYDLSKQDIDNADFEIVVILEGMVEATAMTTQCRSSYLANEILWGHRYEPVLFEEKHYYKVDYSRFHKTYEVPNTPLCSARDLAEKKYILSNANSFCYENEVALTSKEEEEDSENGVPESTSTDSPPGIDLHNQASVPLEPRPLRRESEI
KCNK9 inh: KCNK9 potassium channel inhibitors, primary screen, HEK293 cells, thallium flux | FluxOR thallium flux fluorescence; stronger effect = lower value | B-score at 10 µM | 310,000 compounds, 1.2% hits;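 active = ratio B-score over 3 SD below the library mean, with starting fluorescence within 5 SD of its mean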;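 also: negative B-score means less thallium flux so channel inhibition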
KCNK3 block: human KCNK3 channel inhibitors, primary screen, CHO cells, FluxOR thallium flux, B-score | Potassium channel subfamily K member 3 (Homo sapiens), O14649 | FluxOR fluorescence; stronger effect = lower value | B-score at 10 µM | 340,000 compounds, 0.84% hits;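 active = B-score under library mean minus 4 SD, starting fluorescence ratio at most library mean plus 5 SD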;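 also: more negative B-score means stronger inhibition of thallium flux through KCNK3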
KCNQ1 block: inhibitors of human KCNQ1 channel, primary screen, cell-based, thallium flux, high-throughput. Potassium voltage-gated channel subfamily KQT member 1 (Homo sapiens), P51787. CHO-K1 KCNQ1, FluxOR thallium flux fluorescence; stronger effect = higher value. B-score at 10 µM. 310,000 compounds, 1.3% hits;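 active = compounds whose thallium flux B-score, printed positive for inhibition, exceeds three library SD while starting fluorescence stays within three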;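 also: channel opened by potassium depolarization with thallium stimulus after 20 min compound exposure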
hERG protect: hERG rescue from dofetilide block, primary screen, cell-based, CHO-hERG, FluxOR thallium flux, dofetilide IC70; Voltage-gated inwardly rectifying potassium channel KCNH2 (Homo sapiens), Q12809; dofetilide IC70 present; activation (rescue from dofetilide block), less the hit threshold, % at 10 µM; 310,000 compounds, 0.51% hits;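 active = activation above the mean of controls blocked by dofetilide plus 5 SD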;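 also: thallium influx through hERG after potassium depolarization seen as dye fluorescence rise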
* hit, by the source's call; i = inactive; nt = not tested or not shown.

SMILES	KCNQ1 act	Kir21 block	KCNK9 inh	KCNK3 block	KCNQ1 block	hERG protect
COc1ccc(C(=O)NNC(=S)NC(=O)c2cc(-c3ccccc3)nc3ccccc23)cc1	9*	0.37	i	i	i	-9
CC(C)(C)c1ccc(CNC(=O)c2ccc3c(c2)NC(=O)CO3)cc1	i	1.1	i	i	i	3
CC(=O)N1N=C(c2ccccc2)OC1(C)CC(=O)Nc1ccccc1 (stereo not drawn)	i	0.27	i	i	i	-9
CN(C(=O)c1cnccn1)c1nnc(-c2cnccn2)s1	i	-0.42	i	i	i	10*
Cc1ccccc1Cn1ccc(=NCc2ccccc2)cc1	i	-5.5*	i	nt	i	-11
CC(C)Nc1nc(NC(C)C)nc(N(C)C#N)n1	i	1.1	i	i	i	-8
C=CCn1c(CSc2nc3ccccc3s2)nnc1SCC(=O)NCc1ccccc1	i	-5.2*	i	i	i	-6
CC1(C)c2[nH]c3ccccc3c2C[C@@H]2C(=O)N(Cc3ccccc3)C(=O)N21	i	-0.73	i	i	i	-10
CCN(CC)Cc1ccccn1	i	0.32	i	i	i	-6
C=CCN=C(CC)C1=C(O)CCCC1=O	i	-0.6	i	i	i	-5
COc1ccc(/C=C2\Sc3ccc(C(=O)NCCN4CCCCCC4)cc3N(C)C2=O)cc1	i	-3.3	i	i	9*	-19
CCOC(=O)c1c(C)[nH]c(C(=O)N/N=C/c2cc([N+](=O)[O-])ccc2O)c1C	i	0.87	i	i	9*	-17
COCCNC(=O)CN(C(=O)c1ccc(N2CCCC2)nc1)c1ccccc1	i	-0.22	i	i	i	5.1*
COc1cccc(/C=C/C(=O)c2ccc(C)c([N+](=O)[O-])c2)c1	i	-5.8*	i	i	i	-7
COc1ccc(C(=O)NCC(c2ccco2)N2CCCCC2)cc1S(=O)(=O)Nc1ccc(C)cc1 (stereo not drawn)	nt	nt	nt	i	nt	nt
N/C(Cc1ccc(Cl)cc1)=N\OC(=O)c1cccc2ccccc12	i	-0.21	-14*	i	i	-3
c1ccc(-c2csc3nnc(SCc4ccc5c(c4)OCO5)n23)cc1	i	-4.3*	i	i	i	-2
c1cnc(N2CCSCC2)nc1	i	1.9	i	i	i	0
CCCc1nc(SCC(=O)Nc2cc(Cl)ccc2OC)c2c(=O)n(C)c(=O)n(C)c2n1	14*	0.25	i	nt	i	-10
COc1ccc(C2NC(c3ccc(OC)c(OC)c3OC)C(C)C(=O)C2C)c(OC)c1OC (stereo not drawn)	10*	-0.03	i	i	i	-2
COC(=O)Nc1nnc(SCc2ccc(C)cc2)s1	i	0.15	i	i	i	-3
c1ccc(Cc2noc(CN3CCCC(CN4CCOCC4)C3)n2)cc1 (stereo not drawn)	i	0.47	i	i	i	-9
Cc1ccc(C(=O)Sc2cccccc2=O)cc1	15*	-2.5	i	i	i	5.5*
CCOc1ccc2ncc(C(=O)c3ccc(OC)cc3)c(N3CCN(CC)CC3)c2c1	i	0.36	i	i	i	-10
N#CC1=C(SCC(=O)c2cc3ccccc3oc2=O)NC(=O)C(C#N)C12CCCC2 (stereo not drawn)	i	-0.09	i	i	7*	-11
SMILES	KCNQ1 act	Kir21 block	KCNK9 inh	KCNK3 block	KCNQ1 block	hERG protect
COc1ccc(O)c(C(=O)CC(=O)c2ccc(F)cc2)c1	i	-2.2	i	i	i	-1
Cc1ccc(S(=O)(=O)Nc2ccc3nc(C)sc3c2)cc1	i	0.34	i	i	i	-10
O=C(c1ccccc1F)N(Cc1nc2ccccc2c(=O)[nH]1)C1CCCC1	i	-1.7	i	i	i	-1
COc1ccc(NCc2nc3ccccc3n2C)cc1	i	1.2	i	i	i	-1
CCCN(CCC)CCCNC(=O)CN1C(=O)CSc2ccc(S(=O)(=O)N3CCOCC3)cc21	i	-0.48	i	i	i	-6
COC(=O)C1=C(COc2ccc(F)cc2)NC(=O)NC1c1ccc(C)cc1C (stereo not drawn)	i	-0.71	i	i	i	7.4*
O=C(Nc1ccccc1)C1=C[C@@H](C2CCCCC2)C[C@@H](OCCCCO)O1	i	1.9	i	i	i	-7
OCCNCc1cc(Br)ccc1OCc1ccccc1Cl	i	-5.2	i	i	i	-7
O=S(=O)(c1ccc(Cl)nc1)N1CCN(Cc2ccc3c(c2)OCO3)CC1	i	0.12	i	i	i	-8
Cc1cccc(Cn2c(O)c(N=NC(=S)Nc3ccccc3F)c3ccccc32)c1	8*	0.15	i	i	i	27*
COc1ccc(Nc2ncnc3ccc(C)cc23)cc1	i	-6*	i	i	i	1
CC1=CC(c2ccc(Cl)cc2)n2nc(NC(=O)c3ccccc3)nc2N1 (stereo not drawn)	i	-0.22	i	i	i	-14
CCC(=O)Oc1ccc(C/C(=N\O)c2ccc(O)cc2O)o1	i	0.14	i	i	7*	-6
Cc1ccc(S(=O)(=O)N2CCSC2c2ccco2)cc1 (stereo not drawn)	i	-4.3*	i	i	i	-10
O=C(NCCCN1CCOCC1)c1ccc2c(c1)N(Cc1ccccc1F)C(=O)c1ccccc1S2=O (stereo not drawn)	i	0.1	i	i	i	-9
CCOC(=O)C1=C(COc2ccc(C)cc2)NC(=O)NC1c1cc(C)ccc1C (stereo not drawn)	i	-5.5	i	i	i	-4
O=C(Nc1cccnc1)c1ccc(COc2ccccc2Cl)o1	i	-0.28	i	i	i	-1
COCC1CCN(Cc2nc(COc3ccccc3)no2)C1 (stereo not drawn)	i	-0.45	i	i	i	-11
CC(C)(C)C1=CC(O)(c2ccccc2)C=C(C(C)(C)C)C1=O	i	-1.8	i	i	8*	-13
Cc1ccc(S(=O)(=O)CCC(=O)Nc2nnc(-c3ccc(F)cc3)o2)cc1	i	-0.81	i	i	i	-17
COc1cc(/C=N/N=C(N)N)ccc1OCc1ccccc1Cl	i	-16*	i	i	10*	-30
CCC(c1nnnn1CCc1ccccc1)N(Cc1ccco1)Cc1cc2c(C)ccc(C)c2[nH]c1=O (stereo not drawn)	i	-6.5e-16	-7.3*	i	i	-9
